# Laboratory results reported in ChEMBL document CHEMBL1133507, “Novel bronchodilators: synthesis, transamination reactions, and pharmacology of a series of pyrazino[2,3-c][1,2,6]thiadiazine 2, 2-dioxides” (2000).
# Active and inactive are the calls of the source. The rule behind the calls is not given here.
# Columns and labels:
# Assay type in all cases: functional
# Cavia porcellus [1] = species on record: Cavia porcellus; test: Tracheal relaxing activity expressed as minimum inhibitory concentration required to obtain a inhibitory response by more than 50%; NA denotes no activity at 30 ug/mL.
# Method in brief: (§1)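 Tracheal relaxation was tested over several concentrations, each in duplicate. The value is the lowest concentration (µg/mL) giving more than 50% inhibition of the response.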
# Cavia porcellus [2] = species on record: Cavia porcellus; test: Bronchodilatory activity in vitro by tracheal tone inhibition at 30 ug/mL in guinea pig tracheal muscle.; settings: Muscle tissue
# Method in brief: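 In vitro tracheal relaxation. Percent inhibition was recorded with 30 µg/mL test compound, each concentration assayed in duplicate. Inhibition above 50% was taken as pharmacologically significant.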
# Cavia porcellus [3] = species on record: Cavia porcellus; test: Tracheal relaxing activity expressed as minimum inhibitory concentration required to obtain a inhibitory response by more than 50%; method in brief: as §1
MIC (Cavia porcellus [1]),MIC (Cavia porcellus [3]) [µg/mL],Compound,inhibition at 30 µg/mL (Cavia porcellus [2]) [%]
inactive,–,CCN1c2nccnc2C(N)=NS1(=O)=O,13
inactive,–,Cc1cnc2c(n1)C(N)=NS(=O)(=O)N2C,45
inactive,–,Cc1nc2c(nc1C)N(CC(=O)O)S(=O)(=O)N=C2N,13
inactive,–,CCc1nc2c(nc1C)C(N)=NS(=O)(=O)N2CC,0
–,30,CCN1c2nc(C(C)C)c(C)nc2C(N)=NS1(=O)=O,55
–,30,CCCN1c2nc(C)c(C)nc2C(N)=NS1(=O)=O,58
–,30,CCNC1=NS(=O)(=O)N(CC)c2ncc(C)nc21,63
inactive,–,CCCc1nc2c(nc1C)C(N)=NS(=O)(=O)N2CC,34
–,30,CCN1c2nc(C)c(-c3ccccc3)nc2C(N)=NS1(=O)=O,93
–,3,CCN1c2nc(-c3ccccc3)cnc2C(N)=NS1(=O)=O,95
–,30,Cc1nc2c(nc1C)N(CCO)S(=O)(=O)N=C2N,59
inactive,–,CCOC(=O)CN1c2ncc(C)nc2C(N)=NS1(=O)=O,20
–,30,CCc1nc2c(nc1C)C(NN)=NS(=O)(=O)N2CC,72
–,10,CCCc1cnc2c(n1)C(N)=NS(=O)(=O)N2CC,90
inactive,–,CN1c2nc(-c3ccccc3)cnc2C(NCCN)=NS1(=O)=O,6
inactive,–,CCc1nc2c(nc1C)C(NCCO)=NS(=O)(=O)N2CC,41
–,10,CN1c2nc(-c3ccccc3)cnc2C(NN)=NS1(=O)=O,81
inactive,–,CCN1c2nc(C)cnc2C(N)=NS1(=O)=O,42
–,30,CCN1c2ncc(C)nc2C(N)=NS1(=O)=O,67
inactive,–,CCN1c2nc(-c3ccccc3)c(-c3ccccc3)nc2C(N)=NS1(=O)=O,24
–,10,CCCCc1nc2c(nc1C)C(N)=NS(=O)(=O)N2C,64
–,10,CN1c2nc3c(nc2C(N)=NS1(=O)=O)CCCCC3,88
–,30,CCc1nc2c(nc1C)C(NC)=NS(=O)(=O)N2CC,75
–,10,CCN1c2nc3c(nc2C(N)=NS1(=O)=O)CCCC3,82
–,10,CCN1c2nc(C)c(Br)nc2C(N)=NS1(=O)=O,88

MIC (Cavia porcellus [1]),MIC (Cavia porcellus [3]) [µg/mL],Compound,inhibition at 30 µg/mL (Cavia porcellus [2]) [%]
–,10,CCNC1=NS(=O)(=O)N(CC)c2ncc(-c3ccccc3)nc21,74
–,10,CCOC(=O)CN1c2nc(-c3ccccc3)cnc2C(N)=NS1(=O)=O,72
–,30,CCN1c2ncc(C(C)C)nc2C(N)=NS1(=O)=O,57
inactive,–,Cc1nc2c(nc1-c1ccccc1)C(N1CCCC1)=NS(=O)(=O)N2C,10
–,30,CCCN1c2nc(CC)c(C)nc2C(N)=NS1(=O)=O,51
inactive,–,CCN1c2nc(-c3ccccc3)cnc2C(NCc2ccccc2)=NS1(=O)=O,20
–,10,CCc1nc2c(nc1C)N(CC)S(=O)(=O)N=C2N,95
–,3,Cc1nc2c(nc1C)N(C)S(=O)(=O)N=C2N,92
–,30,CN1c2ncc(-c3ccccc3)nc2C(N)=NS1(=O)=O,56
–,–,CCN1c2nc(C)c(C)nc2C(N)=NS1(=O)=O,33
–,30,CCN1c2ncc(C(C)(C)C)nc2C(N)=NS1(=O)=O,86
–,30,CCN1c2nc(-c3ccccc3)c(Br)nc2C(N)=NS1(=O)=O,63
–,30,CCc1cnc2c(n1)N(CC)S(=O)(=O)N=C2N,80
–,3,CCN1c2nc(-c3ccccc3)c(C)nc2C(N)=NS1(=O)=O,100
inactive,–,CCc1nc2c(nc1CC)N(CC)S(=O)(=O)N=C2N,0
inactive,–,CCN1c2ncc(-c3ccccc3)nc2C(N)=NS1(=O)=O,20
inactive,–,Cc1nc2c(nc1C)N(C)S(=O)(=O)N=C2NCc1ccccn1,31
–,30,CN1c2nc(-c3ccccc3)c(Cl)nc2C(N)=NS1(=O)=O,86
inactive,–,CCOC(=O)CN1c2nc(C)c(C)nc2C(N)=NS1(=O)=O,15
inactive,–,CCc1nc2c(nc1C)C(NCCN(C)C)=NS(=O)(=O)N2CC,34
inactive,–,CCN1c2ncc(C)nc2C(NCc2ccccc2)=NS1(=O)=O,27
inactive,–,CCN1c2nc(C(C)C)c(C(C)C)nc2C(N)=NS1(=O)=O,0
inactive,–,CN1c2nccnc2C(N)=NS1(=O)=O,22
–,10,CCc1cnc2c(n1)C(N)=NS(=O)(=O)N2CC,72
–,3,CCc1nc2c(nc1C)C(N)=NS(=O)(=O)N2C,95

Compound,MIC (Cavia porcellus [1]),MIC (Cavia porcellus [3]) [µg/mL],inhibition at 30 µg/mL (Cavia porcellus [2]) [%]
Cn1c(=O)c2nc[nH]c2n(C)c1=O.O [THEOPHYLLINE],–,30,60
